Legend:
[1] = Partition coefficient (logP); assay type: physicochemical; settings: octanol/water
[2] = tested on: Mus musculus; experiment: Percent tumor growth inhibition against human epidermoid carcinoma KB/8.5 implanted subcutaneously in mice at 100 mg/kg of compound along with 8 mg/kg (DOX ) was determined; assay type: functional
Summary of the method: (§1)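 Athymic nude mice bearing sc KB/8.5 tumors (8×10^6 cells, colchicine withdrawn for two passages), grouped at 100–300 mg tumor mass, 5–10 mice/group. Doxorubicin 8 mg/kg given once iv; reversal agent or placebo given sc 2 h before and 2 h after. Tumor mass on day 14 used for relative tumor growth versus doxorubicin alone; Student t-test on log RTG.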

[3] = In vitro concentration at which 50% of human colon carcinoma cells (S1-B1-20) resistant to bisantrene have survived; assay type: ADME, cell-based, S1B1-20; settings: S1-B1-20 human colon carcinoma cells resistant to bisantrene, read-out: LD50 (the source's name)
Summary of the method: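 S1-B1-20 cells (LS 174 T-derived S1 clone selected in bisantrene over 12–16 weeks), trypsinized, 20 000 cells/well. Test agent alone in DMSO (≤0.1% final), 0.1–80 µM, 3 days at 37 °C, 7% CO2. Survival by sulforhodamine B read at 540 nm versus untreated cells. Two to four measurement sets were made, and the value is the concentration giving 50% survival from a best-fit curve.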

[4] = tested on: Mus musculus; experiment: Relative tumor growth inhibition against human epidermoid carcinoma KB/8.5 implanted subcutaneously only in mice at 8 mg/kg (DOX); assay type: functional; settings: route subcutaneous
Summary of the method: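 KB/8.5 cells grown in RPMI 1640 with 5% fetal calf serum plus colchicine (10 ng/mL), which was removed for two passages. 8 × 10^6 cells were then implanted sc in athymic nude mice. At 100-300 mg tumor mass, mice were grouped 5-10/group. Doxorubicin was given as a single iv dose (8 mg/kg). Tumor mass was measured on day 14, and relative growth was compared with saline control.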

[5] = tested on: S1B1-20; experiment: In vitro concentration required to inhibit tumor activity on subclone of human colon carcinoma cells (S1-B1-20) resistant to bisantrene; assay type: functional, cell-based
Summary of the method: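 S1-B1-20 cells (S1 clone of LS 174 T, selected in bisantrene over 12–16 weeks) plated at 20 000 cells/well with or without 20 μM bisantrene, plus test agent 0.1–80 μM from DMSO stock (final DMSO ≤0.1%). 3 days, 37 °C, 7% CO2. Survival by sulforhodamine B at 540 nm. IC50 from best-fit curve of difference score (survival alone minus survival with bisantrene) at 50; 2–4 sets of measurements.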

[6] = tested on: Mus musculus; experiment: Percent tumor growth inhibition against human epidermoid carcinoma KB/8.5 implanted subcutaneously in mice at 200 mg/kg of compound along with 8 mg/kg (DOX ) was determined; assay type: functional; summary of the method: as §1

| SMILES | logP ([1]; read-out: logP) | TGI [2] [%] | CC50 [3] [µM] | Relative tumor growth [4] | IC50 ([5]; Homo sapiens, S1B1-20) [µM] | logP [1] | TGI [6] [%] | Relative tumor growth ([4]; 8 mg/kg) | IC50 ([5]; s1b1-20) [µM] |
| --- | --- | --- | --- | --- | --- | --- | --- | --- | --- |
| COc1ccc(C(CCCCCN2CCc3cc(OC)c(OC)cc3C2)SCc2ccccc2)cc1OC (stereo not drawn) | 6.63 | 68 | 15.1 | 77 | 1.98 |  |  |  |  |
| COc1cc2c(cc1O)CN(CCCCCC(C#N)(SC1CCCCC1)c1ccc(OC)c(OC)c1)CC2 (stereo not drawn) | 6 |  |  |  |  |  |  |  |  |
| COc1cc2c(cc1OC)CN(CCCCCC(Sc1ccc(C)cc1)c1ccc(OC(F)(F)F)cc1)CC2 (stereo not drawn) | 8.44 | 51 | 16.9 | 100 | 2.07 |  |  |  |  |
| COc1ccc(C(C#N)(CCCCN2CCc3cc(OC)c(OC)cc3C2)Sc2ccc(C)cc2)cc1OC.ClCCl (stereo not drawn) |  |  |  |  |  | 5.65 |  |  |  |
| COc1ccc(C(CCCCCCN2CCc3cc(OC)c(OC)cc3C2)Sc2ccc(C)cc2)cc1OC (stereo not drawn) | 7.95 | 64 | 13.2 | 45 | 0.9 |  |  |  |  |
| COc1cc2c(cc1OC)CN(CCCCCC(Sc1ccc(C)cc1)c1ccc3c(c1)OCO3)CC2 (stereo not drawn) | 7.31 |  | 15.9 | 100 | 0.5 |  | 39 |  |  |
| COc1ccc(C(C#N)(CCCCCN2CCc3cc(OC)c(OCCCl)cc3C2)SC2CCCCC2)cc1OC (stereo not drawn) | 6.87 |  |  |  |  |  |  |  |  |
| COc1ccc(C(CCCCCCN2Cc3cc(OC)c(OC)cc3C2)Sc2ccc(C)cc2)cc1OC (stereo not drawn) | 7.32 | 60 | 22.1 | 75 | 1.84 |  |  |  |  |
| COc1ccc(C(C#N)(CCCCCN2CCc3cc(OC)c(OCCn4ccnc4)cc3C2)Sc2ccc(C)cc2)cc1OC (stereo in doubt; 48) | 5.86 |  | 11.6 |  | 0.53 |  |  |  |  |
| COc1ccc(CCN(C)CCCC(C#N)(c2ccc(OC)c(OC)c2)C(C)C)cc1OC (stereo not drawn) [VERAPAMIL] |  |  |  |  | 17.3 |  |  |  |  |
| COc1ccc(C(C#N)(CCCCCN2CCc3cc(OC)c(OCCn4ccnc4)cc3C2)SC2CCCCC2)cc1OC (stereo not drawn) | 5.96 |  | 8.39 |  | 0.96 |  |  |  |  |
| COc1ccc(C(C#N)(CCCN2CCc3cc(O)c(O)cc3C2C)Sc2ccc(C)cc2)cc1OC (stereo not drawn) | 4.92 |  |  |  | 4.7 |  |  |  |  |
| COc1cc2c(cc1O)CN(CCCCCC(C#N)(Sc1ccc(C)cc1)c1ccc(OC)c(OC)c1)C2 (stereo not drawn) | 5.78 |  |  |  |  |  |  |  |  |
| COc1ccc(C(C#N)(CCCCCN2CCc3cc(OC)c(OC)cc3C2)SC2CCCCC2)cc1OC (stereo not drawn) | 6.28 | 69 | 14 | 67 | 0.46 |  |  |  |  |
| COc1ccc(C(C#N)(CCCCCN2CCc3cc(OC)c(OCCN(C)C)cc3C2)Sc2ccc(C)cc2)cc1OC (stereo not drawn) | 6.1 |  | 6.68 |  |  |  |  |  |  |
| COc1ccc(C(C#N)(CCCCCN2Cc3cc(OC)c(OC)cc3C2)SC2CCCCC2)cc1OC (stereo in doubt; 46) | 5.65 |  | 11.8 |  | 0.26 |  |  |  |  |
| COc1ccc(C(CCCCCN2CCc3cc(OC)c(OC)cc3C2)SC(C)(C)C)cc1OC (stereo not drawn) | 6.54 |  | 76.8 | 67 | 3.58 |  | 53 |  |  |
| COc1ccc(C(C#N)(Cc2cccc(CN3CCc4cc(OC)c(OC)cc4C3)c2)Sc2ccc(C)cc2)cc1OC (stereo not drawn) | 5.91 |  | 23.3 |  | 2.19 |  |  |  |  |
| COc1cc2c(cc1OC)CN(CCCCCCC(Sc1ccc(C)cc1)c1ccc(OC)c(OCCCl)c1)CC2 (stereo not drawn) | 8.54 |  | 10.3 |  | 0.96 |  |  |  |  |
| COc1ccc(C(CCCCCCN2CCc3cc(OC)c(OC)c(OC)c3C2)Sc2ccc(C)cc2)cc1OC (stereo not drawn) | 7.38 | 54 | 14 | 64 | 0.7 |  |  |  |  |

| SMILES | logP ([1]; read-out: logP) | TGI [2] [%] | CC50 [3] [µM] | Relative tumor growth [4] | IC50 ([5]; Homo sapiens, S1B1-20) [µM] | logP [1] | TGI [6] [%] | Relative tumor growth ([4]; 8 mg/kg) | IC50 ([5]; s1b1-20) [µM] |
| --- | --- | --- | --- | --- | --- | --- | --- | --- | --- |
| COc1cc2c(cc1OC)CN(CCCCCCC(Sc1ccc(C)cc1)c1ccc(OC)c(OCCn3ccnc3)c1)CC2 (stereo in doubt; 37b) | 7.63 | 67 | 5.52 |  |  |  |  | 72 | 0.69 |
| CCC(CCCCCN1CCc2cc(OC)c(OC)cc2C1)(Sc1ccc(C)cc1)c1ccc(OC)c(OC)c1 (stereo not drawn) | 8.34 | 72 | 11.8 | 77 | 1.23 |  |  |  |  |
| COc1ccc2c(c1)CCN(CCCCCC(Sc1ccc(C)cc1)c1ccc(OC)c(OC)c1)C2 (stereo not drawn) | 7.88 |  | 22.2 |  | 3.09 |  |  |  |  |
| COc1ccc(C(C#N)(CCCCCN2Cc3cc(Cl)c(Cl)cc3C2)Sc2ccc(C)cc2)cc1OC (stereo not drawn) | 7.4 |  |  | 57 | 10.5 |  | 94 |  |  |
| COc1ccc(C(CCCCCN2CCc3cc(OC)c(OC)cc3C2)SC2CCCCC2)cc1OC (stereo not drawn) | 7.33 | 57 | 16.1 | 67 | 0.73 |  |  |  |  |
| COc1ccc(C(C#N)(CCCCCN2Cc3cc(OC)c(OCCCl)cc3C2)Sc2ccc(C)cc2)cc1OC (stereo not drawn) | 6.14 |  |  |  |  |  |  |  |  |
| COc1ccc(C(C#N)(CC#CCCN2CCc3cc(OC)c(OC)cc3C2)Sc2ccc(C)cc2)cc1OC (stereo not drawn) | 5.52 |  | 36 |  | 0.97 |  |  |  |  |
| COc1ccc(C(CCCN2CCc3cc(OC)c(OC)cc3C2)Sc2ccc(C)cc2)cc1OC (stereo not drawn) | 6.36 |  | 25.8 |  | 1.23 |  |  |  |  |
| COc1cc2c(cc1O)CN(CCCCCC(C#N)(Sc1ccc(C)cc1)c1ccc(OC)c(OC)c1)CC2 (stereo not drawn) | 5.9 |  | 24.9 |  | 3.11 |  |  |  |  |
| COc1ccc(C(CCCCCN2CCc3cc4c(cc3C2)OCO4)Sc2ccc(C)cc2)cc1OC (stereo not drawn) | 7.31 |  | 24.9 | 100 |  |  | 57 |  |  |
| COc1cc2c(cc1OC)CN(CCCCCCC(Sc1ccc(C)cc1)c1ccc(F)cc1)CC2 (stereo not drawn) | 8.63 |  | 27 |  | 2.7 |  |  |  |  |
| COc1ccc(C(C#N)(CCCCCN2CCc3cc(OC)c(OC)cc3C2)Sc2ccccn2)cc1OC (stereo not drawn) | 4.72 |  | 50.8 |  | 2.12 |  |  |  |  |
| COc1ccc(C(C#N)(CCCCCN2Cc3cc(OC)c(OCCn4ccnc4)cc3C2)Sc2ccc(C)cc2)cc1OC (stereo not drawn) | 5.23 |  | 8.37 |  | 0.5 |  |  |  |  |
| COc1ccc(C(C#N)(CCCCCN2CCc3cc(OC)c(OCc4ccccc4)cc3C2)Sc2ccc(C)cc2)cc1OC (stereo not drawn) | 7.95 |  | 40 | 100 | 0.85 |  | 71 |  |  |
| COc1cc2c(cc1OC)CN(CCCCCCC(Sc1ccc(C)cc1)c1ccc(OC)c(O[Si](C)(C)C(C)(C)C)c1)CC2 (stereo not drawn) |  |  | 49.1 |  | 10.7 | 11.68 |  |  |  |
| COc1ccc(C(CCCCCCN2CCc3cc(OC)c(OC)cc3C2)Sc2ccc(C)cc2)cc1O (stereo not drawn) | 7.67 |  | 13.1 | 75 | 0.84 |  | 54 |  |  |
| CCCCCSC(CCCCCN1CCc2cc(OC)c(OC)cc2C1)c1ccc(OC)c(OC)c1 (stereo not drawn) | 5.66 |  | 16.3 |  | 0.5 |  |  |  |  |
| COc1ccc(CC2c3cc(OC)c(OC)cc3CCN2CCCCCC(C#N)(Sc2ccc(C)cc2)c2ccc(OC)c(OC)c2)cc1OC (stereo not drawn) | 7.57 |  | 78.2 | 64 | 1.06 |  | 58 |  |  |
| COc1ccc(C(C#N)(CCCCN2CCc3cc(OC)c(OC)cc3C2)Sc2ccc(C)cc2)cc1OC (stereo not drawn) | 5.65 |  | 41.8 |  | 0.62 |  |  |  |  |

From ChEMBL document CHEMBL1132241, “Novel multidrug resistance reversal agents” (J Med Chem, 1999)
